Measurements: ChEMBL document CHEMBL2069230, “Synthesis, biological evaluation, and docking studies of 3-(substituted)-aryl-5-(9-methyl-3-carbazole)-1H-2-pyrazolines as potent anti-inflammatory and antioxidant agents” (Bioorg Med Chem Lett, 2012)

Key:
[1] = Antioxidant activity assessed as H2O2-induced hydroxyl radical scavenging activity at 100 uM after 5 mins by spectrophotometry; type: functional
How it was run: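 Mixture of FeCl2 (1 mM), 1,10-phenanthroline (1 mM), phosphate buffer (0.2 M, pH 7.8), H2O2 (0.17 M) and sample (0.1 mM); reaction started with H2O2, 5 min at room temperature, absorbance at 560 nm. Ascorbic acid (0.1 mM) reference.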

Homo sapiens = species: Homo sapiens; test: Selectivity ratio of inhibition of COX2 to inhibition of COX1
[2] = biological target: Prostaglandin G/H synthase 1 (Homo sapiens) (UniProt P23219); test: Inhibition of COX1 peroxidase activity assessed as formation of TMPD at 100 uM by colorimetric analysis
Chain of Prostaglandin G/H synthase 1 (Homo sapiens) (P23219 whole entry): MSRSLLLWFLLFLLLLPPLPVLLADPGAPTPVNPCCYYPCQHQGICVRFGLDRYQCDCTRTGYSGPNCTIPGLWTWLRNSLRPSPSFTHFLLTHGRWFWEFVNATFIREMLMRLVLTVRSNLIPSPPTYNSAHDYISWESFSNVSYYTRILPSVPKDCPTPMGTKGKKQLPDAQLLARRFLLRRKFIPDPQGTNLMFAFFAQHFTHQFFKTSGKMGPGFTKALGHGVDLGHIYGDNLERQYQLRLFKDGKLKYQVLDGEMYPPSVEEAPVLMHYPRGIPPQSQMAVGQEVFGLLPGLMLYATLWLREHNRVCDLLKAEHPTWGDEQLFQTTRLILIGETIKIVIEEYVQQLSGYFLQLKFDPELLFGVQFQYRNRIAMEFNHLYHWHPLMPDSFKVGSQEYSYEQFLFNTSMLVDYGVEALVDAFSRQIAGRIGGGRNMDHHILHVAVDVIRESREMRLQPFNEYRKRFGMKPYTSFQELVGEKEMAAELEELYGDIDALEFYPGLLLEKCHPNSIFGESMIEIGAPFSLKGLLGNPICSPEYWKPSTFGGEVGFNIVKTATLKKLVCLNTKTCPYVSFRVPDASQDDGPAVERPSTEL
How it was run: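 COX-1 peroxidase activity: assay buffer, heme and enzyme with sample (0.1 mM); oxidized TMPD appearance monitored colorimetrically at 590 nm.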

[3] = system: Radical scavenging activity; test: Antioxidant activity assessed as DPPH radical scavenging activity at 100 uM after 20 mins by spectrophotometry; type: functional
How it was run: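 Test solution (0.1 mM) mixed with an equal quantity of 0.1 mM DPPH in ethanol; 20 min at room temperature, then DPPH reduction read as absorbance at 517 nm. Ascorbic acid (0.1 mM) as reference.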

[4] = Antioxidant activity assessed as superoxide radical scavenging activity at 100 uM after 5 mins by NBT reduction assay; type: functional
How it was run: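 Superoxide generated in Tris-HCl (100 mM, pH 7.4) with NBT (300 µM), NADH (936 µM) and sample (0.1 mM); NBT reduction read after 5 min at room temperature as absorbance at 560 nm. Ascorbic acid (0.1 mM) reference.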

Mus musculus [5] = test: Antiinflammatory activity in AKR mouse assessed as inhibition of carrageenan-induced paw edema at 0.01 mmol/kg dosed intradermally after 3.5 hrs relative to vehicle-treated control; type: functional
How it was run: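 Edema induced in right hind paw of AKR mice (both sexes, pregnant females excluded, fasted during experiment) by intradermal 0.05 mL of 2% carrageenin in water; 6–10 animals per group. Paw weight increase, injected vs uninjected paw, compared with water-treated controls as percent edema inhibition; experiments in duplicate, mean of two.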

Mus musculus [6] = test: Toxicity in carrageenan-challenged AKR mouse up to 0.5 mmol/kg dosed intradermally; type: organism-based; details: in vivo, other

Which Activity [1] does the source give for `Cn1c2ccccc2c2cc(C3CC(c4ccc([N+](=O)[O-])cc4)=NN3)ccc21` (stereo unspecified) here?
Its Activity is 64.8%.

And the Selectivity ratio (Homo sapiens)?
The Selectivity ratio was 1.3.

What about the inhibition [2] of the same compound?
The inhibition was 14.2%.

What about the Activity [3] of the same compound?
Its Activity is 81.1%.

And the Activity [4]?
Its Activity is 65.1%.

With `Cn1c2ccccc2c2cc(C3CC(c4cc(Cl)ccc4Cl)=NN3)ccc21` (stereo unspecified) as the compound, how does the Activity [1] read?
The Activity was 78.6%.

And the Selectivity ratio (Homo sapiens)?
The Selectivity ratio was 1.14.

And the inhibition [2]?
Its inhibition is 8.85%.

And the Activity [3]?
The Activity was 91.7%.

What about the Activity [4] of the same compound?
Its Activity is 86.3%.

Which Activity [1] does the source give for `Cn1c2ccccc2c2cc(C3CC(c4ccc(Cl)cc4Cl)=NN3)ccc21` (stereo unspecified) here?
The Activity was 69.3%.

What about the Selectivity ratio (Homo sapiens) of the same compound?
The Selectivity ratio was 1.68.

What about the inhibition [2] of the same compound?
The inhibition was 24.1%.

What about the Activity [3] of the same compound?
The Activity was 92.1%.

And the Activity [4]?
The Activity was 81.7%.

What does the source list for `O=C1O[C@H]([C@@H](O)CO)C(O)=C1O`?
Activity [1]: 88.3%; Activity [3]: 91.5%; Activity [4]: 52%

Which Activity [1] does the source give for `COc1cc(OC)c(C2=NNC(c3ccc4c(c3)c3ccccc3n4C)C2)c(OC)c1` (stereo unspecified) here?
The Activity was 74.3%.

And the Selectivity ratio (Homo sapiens)?
Its Selectivity ratio is 3.69.

And the inhibition [2]?
Its inhibition is 23.5%.

What about the Activity [3] of the same compound?
The Activity was 86%.

What about the inhibition in vivo at 10 µmol/kg (Mus musculus [5]) of the same compound?
Its inhibition in vivo at 10 µmol/kg is 54.3%.

And the Activity (Mus musculus [6])?
Its Activity is “Non-toxic”.

And the Activity [4]?
The Activity was 70.4%.

Which Activity [1] does the source give for `Cn1c2ccccc2c2cc(C3CC(c4ccc(Cl)cc4)=NN3)ccc21` (stereo unspecified) here?
The Activity was 55%.

And the Selectivity ratio (Homo sapiens)?
Its Selectivity ratio is 1.24.

What about the inhibition [2] of the same compound?
The inhibition was 10.2%.

And the Activity [3]?
The Activity was 79.3%.

What about the Activity [4] of the same compound?
Its Activity is 62.4%.

Which Activity [1] does the source give for `Cn1c2ccccc2c2cc(C3CC(c4ccc(F)c(F)c4)=NN3)ccc21` (stereo unspecified) here?
The Activity was 63.2%.

And the Selectivity ratio (Homo sapiens)?
The Selectivity ratio was 0.22.

What about the inhibition [2] of the same compound?
Its inhibition is 90.8%.

What about the Activity [3] of the same compound?
The Activity was 79.8%.

And the Activity [4]?
Its Activity is 69.4%.

Which Activity [1] does the source give for `Cn1c2ccccc2c2cc(C3CC(c4ccccn4)=NN3)ccc21` (stereo unspecified) here?
Its Activity is 54.8%.

And the Selectivity ratio (Homo sapiens)?
Its Selectivity ratio is 2.06.

What about the inhibition [2] of the same compound?
Its inhibition is 20.1%.

And the Activity [3]?
Its Activity is 72%.

And the Activity [4]?
The Activity was 62.2%.

With `COc1ccc(C2=NNC(c3ccc4c(c3)c3ccccc3n4C)C2)cc1OC` (stereo unspecified) as the compound, how does the Activity [1] read?
The Activity was 69.3%.

What about the Selectivity ratio (Homo sapiens) of the same compound?
The Selectivity ratio was 3.66.

And the inhibition [2]?
Its inhibition is 24.1%.

What about the Activity [3] of the same compound?
Its Activity is 84%.

And the inhibition in vivo at 10 µmol/kg (Mus musculus [5])?
The inhibition in vivo at 10 µmol/kg was 60.3%.

And the Activity (Mus musculus [6])?
The Activity was “Non-toxic”.

What about the Activity [4] of the same compound?
Its Activity is 69.4%.

For `Cn1c2ccccc2c2cc(C3CC(c4ccc(F)cc4F)=NN3)ccc21` (stereo unspecified), which Activity [1] is on record?
Its Activity is 60.2%.

What about the Selectivity ratio (Homo sapiens) of the same compound?
The Selectivity ratio was 2.58.

What about the inhibition [2] of the same compound?
Its inhibition is 10.4%.

And the Activity [3]?
The Activity was 83.8%.

And the Activity [4]?
Its Activity is 63.2%.

What does the source list for `Cn1c2ccccc2c2cc(C3CC(c4ccc(F)cc4)=NN3)ccc21` (stereo unspecified)?
Activity [1]: 54.6%; Selectivity ratio (Homo sapiens): 0.49; inhibition [2]: 46.2%; Activity [3]: 79.3%; Activity [4]: 45.6%

With `Cn1c2ccccc2c2cc(C3CC(c4ccc(Cl)c(Cl)c4)=NN3)ccc21` (stereo unspecified) as the compound, how does the Activity [1] read?
Its Activity is 65.1%.

And the Selectivity ratio (Homo sapiens)?
Its Selectivity ratio is 1.34.

And the inhibition [2]?
The inhibition was 12.2%.

And the Activity [3]?
The Activity was 87.4%.

What about the Activity [4] of the same compound?
Its Activity is 61.4%.

For `COc1ccc(C2=NNC(c3ccc4c(c3)c3ccccc3n4C)C2)cc1` (stereo unspecified), which Activity [1] is on record?
The Activity was 58.2%.

What about the Selectivity ratio (Homo sapiens) of the same compound?
The Selectivity ratio was 4.06.

What about the inhibition [2] of the same compound?
The inhibition was 20.6%.

And the Activity [3]?
The Activity was 80.8%.

What about the inhibition in vivo at 10 µmol/kg (Mus musculus [5]) of the same compound?
Its inhibition in vivo at 10 µmol/kg is 51.4%.

What about the Activity (Mus musculus [6]) of the same compound?
The Activity was “Non-toxic”.

What about the Activity [4] of the same compound?
Its Activity is 56.2%.

For `Cn1c2ccccc2c2cc(C3CC(c4ccc(Br)cc4)=NN3)ccc21` (stereo unspecified), which Activity [1] is on record?
Its Activity is 57.5%.

What about the Selectivity ratio (Homo sapiens) of the same compound?
Its Selectivity ratio is 1.02.

What about the inhibition [2] of the same compound?
Its inhibition is 87.4%.

What about the Activity [3] of the same compound?
The Activity was 80.6%.

And the Activity [4]?
The Activity was 56.2%.

Which Activity [1] does the source give for `Cn1c2ccccc2c2cc(C3CC(c4ccccc4)=NN3)ccc21` (stereo unspecified) here?
Its Activity is 63.5%.

What about the Selectivity ratio (Homo sapiens) of the same compound?
The Selectivity ratio was 2.16.

And the inhibition [2]?
The inhibition was 10.2%.

What about the Activity [3] of the same compound?
The Activity was 79.9%.

What about the Activity [4] of the same compound?
Its Activity is 63.2%.

What does the source list for `Cn1c2ccccc2c2cc(C3CC(c4cccs4)=NN3)ccc21` (stereo unspecified)?
Activity [1]: 63.1%; Selectivity ratio (Homo sapiens): 2.61; inhibition [2]: 18.5%; Activity [3]: 85.3%; inhibition in vivo at 10 µmol/kg (Mus musculus [5]): 42.2%; Activity (Mus musculus [6]): Non-toxic; Activity [4]: 81.1%
